Laboratory results taken from ChEMBL document CHEMBL4689842, “EUbOPEN Chemogenomics Library wave 1” (2021).

Test system: Fibroblast
Experiment: Multiplex assay against human fibroblast
Assay type: toxicity, cell-based
How it was run: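 Live cells carried four stains from seeding: Hoechst33342, BioTracker Green Microtubule Cytoskeleton Dye, MitoTracker Red and Annexin V Alexa Fluor 680. They were imaged on a CQ1 microscope at 37°C and 5% CO2 after compound addition. Using CellPathfinder machine-learning gating, cells were split into Hoechst high-intensity objects or normal cells, normal cells into healthy, pyknosed or fragmented nuclei, and pyknosed cells into mitotic or apoptotic; tubulin, mitochondrial-mass and membrane-permeability phenotypes are per cents of healthy-nucleus cells.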

[1] = 12 h, 1 µM, compound concentration 1 uM, replicate 1
[2] = 12 h, 1 µM, compound concentration 1 uM, replicate 2
[3] = 12 h, 10 µM, compound concentration 10 uM, replicate 1
[4] = 12 h, 10 µM, compound concentration 10 uM, replicate 2
[5] = 24 h, 1 µM, compound concentration 1 uM, replicate 1
[6] = 24 h, 1 µM, compound concentration 1 uM, replicate 2
[7] = 24 h, 10 µM, compound concentration 10 uM, replicate 1
[8] = 24 h, 10 µM, compound concentration 10 uM, replicate 2
[9] = 48 h, 1 µM, compound concentration 1 uM, replicate 1
[10] = 48 h, 1 µM, compound concentration 1 uM, replicate 2
[11] = 48 h, 10 µM, compound concentration 10 uM, replicate 1
[12] = 48 h, 10 µM, compound concentration 10 uM, replicate 2

## CCOc1cc2ncc(C#N)c(Nc3ccc(OCc4ccccn4)c(Cl)c3)c2cc1NC(=O)/C=C/CN(C)C [NERATINIB]
[1]
  Population Apoptotic (%): 55%
  Population Fragmented Nuclei (%): 21%
  Population Healthy Nuclei (%): 37%
  Population Hoechst High Intensity Objects (%): 14%
  Population Membrane Permeable-Phenotype (%): 25%
  Population Mitochondria Different-Phenotype (%): 13%
  Population Mitotic Cells (%): 44%
  Population Normal (%): 85%
  Population Pyknosed Nuclei (%): 41%
  Population Tubulin-Different-Phenotype (%): 58%
  Total Cell Count: 134
[2]
  Population Apoptotic (%): 11%
  Population Fragmented Nuclei (%): 9%
  Population Healthy Nuclei (%): 82%
  Population Hoechst High Intensity Objects (%): 8%
  Population Membrane Permeable-Phenotype (%): 4%
  Population Mitochondria Different-Phenotype (%): 18%
  Population Mitotic Cells (%): 88%
  Population Normal (%): 91%
  Population Pyknosed Nuclei (%): 9%
  Population Tubulin-Different-Phenotype (%): 15%
  Total Cell Count: 64
[3]
  Population Apoptotic (%): 45%
  Population Fragmented Nuclei (%): 25%
  Population Healthy Nuclei (%): 44%
  Population Hoechst High Intensity Objects (%): 34%
  Population Membrane Permeable-Phenotype (%): 7%
  Population Mitochondria Different-Phenotype (%): 1%
  Population Mitotic Cells (%): 54%
  Population Normal (%): 65%
  Population Pyknosed Nuclei (%): 30%
  Population Tubulin-Different-Phenotype (%): 13%
  Total Cell Count: 621
[4]
  Population Apoptotic (%): 12%
  Population Fragmented Nuclei (%): 35%
  Population Healthy Nuclei (%): 50%
  Population Hoechst High Intensity Objects (%): 27%
  Population Mitochondria Different-Phenotype (%): 16%
  Population Mitotic Cells (%): 87%
  Population Normal (%): 72%
  Population Pyknosed Nuclei (%): 13%
  Population Tubulin-Different-Phenotype (%): 42%
  Total Cell Count: 109
[5]
  Population Apoptotic (%): 64%
  Population Fragmented Nuclei (%): 21%
  Population Healthy Nuclei (%): 40%
  Population Hoechst High Intensity Objects (%): 18%
  Population Membrane Permeable-Phenotype (%): 32%
  Population Mitochondria Different-Phenotype (%): 11%
  Population Mitotic Cells (%): 35%
  Population Normal (%): 81%
  Population Pyknosed Nuclei (%): 37%
  Population Tubulin-Different-Phenotype (%): 53%
  Total Cell Count: 129
[6]
  Population Apoptotic (%): 23%
  Population Fragmented Nuclei (%): 9%
  Population Healthy Nuclei (%): 76%
  Population Hoechst High Intensity Objects (%): 5%
  Population Membrane Permeable-Phenotype (%): 5%
  Population Mitochondria Different-Phenotype (%): 6%
  Population Mitotic Cells (%): 76%
  Population Normal (%): 94%
  Population Pyknosed Nuclei (%): 14%
  Population Tubulin-Different-Phenotype (%): 11%
  Total Cell Count: 73
[7]
  Population Apoptotic (%): 52%
  Population Fragmented Nuclei (%): 25%
  Population Healthy Nuclei (%): 48%
  Population Hoechst High Intensity Objects (%): 39%
  Population Membrane Permeable-Phenotype (%): 3%
  Population Mitochondria Different-Phenotype (%): 3%
  Population Mitotic Cells (%): 47%
  Population Normal (%): 60%
  Population Pyknosed Nuclei (%): 26%
  Population Tubulin-Different-Phenotype (%): 15%
  Total Cell Count: 651
[8]
  Population Apoptotic (%): 12%
  Population Fragmented Nuclei (%): 36%
  Population Healthy Nuclei (%): 49%
  Population Hoechst High Intensity Objects (%): 26%
  Population Membrane Permeable-Phenotype (%): 10%
  Population Mitochondria Different-Phenotype (%): 14%
  Population Mitotic Cells (%): 87%
  Population Normal (%): 73%
  Population Pyknosed Nuclei (%): 14%
  Population Tubulin-Different-Phenotype (%): 34%
  Total Cell Count: 124
[9]
  Population Apoptotic (%): 61%
  Population Fragmented Nuclei (%): 36%
  Population Healthy Nuclei (%): 45%
  Population Hoechst High Intensity Objects (%): 18%
  Population Membrane Permeable-Phenotype (%): 26%
  Population Mitochondria Different-Phenotype (%): 6%
  Population Mitotic Cells (%): 38%
  Population Normal (%): 81%
  Population Pyknosed Nuclei (%): 18%
  Population Tubulin-Different-Phenotype (%): 51%
  Total Cell Count: 122
[10]
  Population Apoptotic (%): 33%
  Population Fragmented Nuclei (%): 20%
  Population Healthy Nuclei (%): 76%
  Population Hoechst High Intensity Objects (%): 12%
  Population Membrane Permeable-Phenotype (%): 9%
  Population Mitochondria Different-Phenotype (%): 4%
  Population Mitotic Cells (%): 66%
  Population Normal (%): 87%
  Population Pyknosed Nuclei (%): 2%
  Population Tubulin-Different-Phenotype (%): 14%
  Total Cell Count: 123
[11]
  Population Apoptotic (%): 55%
  Population Fragmented Nuclei (%): 28%
  Population Healthy Nuclei (%): 42%
  Population Hoechst High Intensity Objects (%): 42%
  Population Membrane Permeable-Phenotype (%): 5%
  Population Mitochondria Different-Phenotype (%): 4%
  Population Mitotic Cells (%): 44%
  Population Normal (%): 57%
  Population Pyknosed Nuclei (%): 28%
  Population Tubulin-Different-Phenotype (%): 11%
  Total Cell Count: 626
[12]
  Population Apoptotic (%): 62%
  Population Fragmented Nuclei (%): 24%
  Population Healthy Nuclei (%): 56%
  Population Hoechst High Intensity Objects (%): 48%
  Population Membrane Permeable-Phenotype (%): 2%
  Population Mitochondria Different-Phenotype (%): 1%
  Population Mitotic Cells (%): 37%
  Population Normal (%): 51%
  Population Pyknosed Nuclei (%): 19%
  Population Tubulin-Different-Phenotype (%): 18%
  Total Cell Count: 814

## Cc1cn(-c2cc(NC(=O)c3ccc(C)c(Nc4nccc(-c5cccnc5)n4)c3)cc(C(F)(F)F)c2)cn1 [NILOTINIB]
[1]
  Population Apoptotic (%): 62%
  Population Fragmented Nuclei (%): 36%
  Population Healthy Nuclei (%): 29%
  Population Hoechst High Intensity Objects (%): 8%
  Population Membrane Permeable-Phenotype (%): 16%
  Population Mitochondria Different-Phenotype (%): 20%
  Population Mitotic Cells (%): 37%
  Population Normal (%): 91%
  Population Pyknosed Nuclei (%): 34%
  Population Tubulin-Different-Phenotype (%): 83%
  Total Cell Count: 160
[2]
  Population Apoptotic (%): 25%
  Population Fragmented Nuclei (%): 1%
  Population Healthy Nuclei (%): 86%
  Population Membrane Permeable-Phenotype (%): 1%
  Population Mitochondria Different-Phenotype (%): 18%
  Population Mitotic Cells (%): 75%
  Population Pyknosed Nuclei (%): 11%
  Population Tubulin-Different-Phenotype (%): 10%
  Total Cell Count: 66
[3]
  Population Apoptotic (%): 78%
  Population Fragmented Nuclei (%): 42%
  Population Healthy Nuclei (%): 46%
  Population Hoechst High Intensity Objects (%): 44%
  Population Membrane Permeable-Phenotype (%): 4%
  Population Mitochondria Different-Phenotype (%): 0%
  Population Mitotic Cells (%): 21%
  Population Normal (%): 55%
  Population Pyknosed Nuclei (%): 10%
  Population Tubulin-Different-Phenotype (%): 2%
  Total Cell Count: 2441
[4]
  Population Apoptotic (%): 33%
  Population Fragmented Nuclei (%): 18%
  Population Healthy Nuclei (%): 72%
  Population Hoechst High Intensity Objects (%): 7%
  Population Mitochondria Different-Phenotype (%): 61%
  Population Mitotic Cells (%): 66%
  Population Normal (%): 92%
  Population Pyknosed Nuclei (%): 9%
  Population Tubulin-Different-Phenotype (%): 63%
  Total Cell Count: 73
[5]
  Population Apoptotic (%): 56%
  Population Fragmented Nuclei (%): 32%
  Population Healthy Nuclei (%): 29%
  Population Hoechst High Intensity Objects (%): 13%
  Population Membrane Permeable-Phenotype (%): 17%
  Population Mitochondria Different-Phenotype (%): 32%
  Population Mitotic Cells (%): 43%
  Population Normal (%): 86%
  Population Pyknosed Nuclei (%): 38%
  Population Tubulin-Different-Phenotype (%): 92%
  Total Cell Count: 159
[6]
  Population Apoptotic (%): 40%
  Population Fragmented Nuclei (%): 14%
  Population Healthy Nuclei (%): 79%
  Population Hoechst High Intensity Objects (%): 5%
  Population Membrane Permeable-Phenotype (%): 2%
  Population Mitochondria Different-Phenotype (%): 20%
  Population Mitotic Cells (%): 60%
  Population Normal (%): 94%
  Population Pyknosed Nuclei (%): 5%
  Population Tubulin-Different-Phenotype (%): 12%
  Total Cell Count: 67
[7]
  Population Apoptotic (%): 77%
  Population Fragmented Nuclei (%): 45%
  Population Healthy Nuclei (%): 45%
  Population Hoechst High Intensity Objects (%): 50%
  Population Membrane Permeable-Phenotype (%): 3%
  Population Mitochondria Different-Phenotype (%): 0%
  Population Mitotic Cells (%): 22%
  Population Normal (%): 49%
  Population Pyknosed Nuclei (%): 9%
  Population Tubulin-Different-Phenotype (%): 2%
  Total Cell Count: 2873
[8]
  Population Apoptotic (%): 0%
  Population Fragmented Nuclei (%): 12%
  Population Healthy Nuclei (%): 83%
  Population Hoechst High Intensity Objects (%): 2%
  Population Membrane Permeable-Phenotype (%): 1%
  Population Mitochondria Different-Phenotype (%): 42%
  Population Mitotic Cells (%): 100%
  Population Normal (%): 97%
  Population Pyknosed Nuclei (%): 4%
  Population Tubulin-Different-Phenotype (%): 30%
  Total Cell Count: 93
[9]
  Population Apoptotic (%): 67%
  Population Fragmented Nuclei (%): 32%
  Population Healthy Nuclei (%): 40%
  Population Hoechst High Intensity Objects (%): 16%
  Population Membrane Permeable-Phenotype (%): 10%
  Population Mitochondria Different-Phenotype (%): 29%
  Population Mitotic Cells (%): 32%
  Population Normal (%): 83%
  Population Pyknosed Nuclei (%): 26%
  Population Tubulin-Different-Phenotype (%): 72%
  Total Cell Count: 138
[10]
  Population Apoptotic (%): 100%
  Population Fragmented Nuclei (%): 19%
  Population Healthy Nuclei (%): 79%
  Population Hoechst High Intensity Objects (%): 11%
  Population Membrane Permeable-Phenotype (%): 5%
  Population Mitochondria Different-Phenotype (%): 2%
  Population Mitotic Cells (%): 0%
  Population Normal (%): 89%
  Population Pyknosed Nuclei (%): 1%
  Population Tubulin-Different-Phenotype (%): 5%
  Total Cell Count: 100
[11]
  Population Apoptotic (%): 47%
  Population Fragmented Nuclei (%): 45%
  Population Healthy Nuclei (%): 43%
  Population Hoechst High Intensity Objects (%): 61%
  Population Membrane Permeable-Phenotype (%): 4%
  Population Mitochondria Different-Phenotype (%): 0%
  Population Mitotic Cells (%): 52%
  Population Normal (%): 38%
  Population Pyknosed Nuclei (%): 10%
  Population Tubulin-Different-Phenotype (%): 2%
  Total Cell Count: 2935
[12]
  Population Apoptotic (%): 100%
  Population Fragmented Nuclei (%): 28%
  Population Healthy Nuclei (%): 65%
  Population Hoechst High Intensity Objects (%): 25%
  Population Membrane Permeable-Phenotype (%): 15%
  Population Mitochondria Different-Phenotype (%): 9%
  Population Mitotic Cells (%): 0%
  Population Normal (%): 74%
  Population Pyknosed Nuclei (%): 6%
  Population Tubulin-Different-Phenotype (%): 81%
  Total Cell Count: 66
